Values after ≈ are worked out from the molar mass of the structure shown. Active and inactive are the calls of the source. The calls are words filed in the database; no cut-off is given here.
How the values were obtained:
[1] = test system: Escherichia coli; assay: Antibacterial activity against Escherichia coli ATCC 25922 at 50 ug after 24 hrs by agar diffusion method; assay type: functional
In short: (§1)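 Bacteria pre-grown 24 h on nutritive agar (tryptone soy agar for E. faecalis, L. inocua) at 37 °C (30 °C for E. faecalis, L. inocua, B. cereus). Agar well diffusion with 50 µg compound in 80% DMSO; 80% DMSO alone as control. Inhibition zone diameter averaged from triplicate, scored 6-9, 9-12, >12 mm.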

[2] = test system: Staphylococcus aureus; assay: Antibacterial activity against Staphylococcus aureus ATCC 25923 at 50 ug after 24 hrs by agar diffusion method; assay type: functional; settings: for zone of inhibition at 50 µg/disc: Staphylococcus aureus, ATCC 25923, 24 h, read-out: IZ; in short: as §1
[3] = test system: MCF7; assay: Antiproliferative activity against human MCF7 cells after 72 hrs by MTT assay; assay type: functional; settings: MCF7, 72 h
In short: (§2)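 5000 cells per well added to pre-equilibrated medium at 37 °C; compounds from 10^-3 M DMSO stocks, final 10^-5 M. After 72 h, MTT (5 g/L) for 4 h, formazan dissolved in DMSO, OD 550 nm. % growth inhibition vs 1% DMSO medium (0%) and 10% SDS lysis (100%); mean ± SEM, 24 measures, three independent experiments.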

[4] = test system: Pichia kudriavzevii; assay: Antifungal activity against Issatchenkia orientalis DSM6128 at 50 ug after 24 hrs by agar diffusion method; assay type: functional, organism-based
In short: (§3)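 Yeasts grown on yeast extract peptone dextrose medium at 30 °C for 24 h, then agar well diffusion with 50 µg compound in 80% DMSO; 80% DMSO alone as control. Averaged inhibition zone diameter from triplicate, scored 6-9, 9-12 or >12 mm.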

[5] = test system: Candida albicans; assay: Antifungal activity against Candida albicans ATCC 10231 at 50 ug after 24 hrs by agar diffusion method; assay type: functional; in short: as §3
[6] = test system: Listeria innocua; assay: Antibacterial activity against Listeria innocua at 50 ug after 24 hrs by agar diffusion method; assay type: functional; in short: as §1
[7] = test system: Candida tropicalis; assay: Antifungal activity against Candida tropicalis DSM 1346 at 50 ug after 24 hrs by agar diffusion method; assay type: functional; in short: as §3
[8] = test system: MDA-MB-231; assay: Antiproliferative activity against human MDA-MB-231 cells at 10 uM after 72 hrs by MTT assay; assay type: functional; settings: MDA-MB-231, 72 h; in short: as §2
[9] = test system: Bacillus cereus; assay: Antibacterial activity against Bacillus cereus at 50 ug after 24 hrs by agar diffusion method; assay type: functional; settings: for zone of inhibition at 50 µg/disc: read-out: IZ; in short: as §1
[10] = test system: Enterococcus faecalis; assay: Antibacterial activity against Enterococcus faecalis CIP 103214 at 50 ug after 24 hrs by agar diffusion method; assay type: functional; in short: as §1
[11] = test system: Klebsiella pneumoniae; assay: Antibacterial activity against Klebsiella pneumoniae CIP 53153 at 50 ug after 24 hrs by agar diffusion method; assay type: functional, organism-based; in short: as §1
[12] = test system: Nakaseomyces glabratus; assay: Antifungal activity against Candida glabrata DSM6425 at 50 ug after 24 hrs by agar diffusion method; assay type: functional; in short: as §3
[13] = test system: Pseudomonas aeruginosa; assay: Antibacterial activity against Pseudomonas aeruginosa ATCC 27853 at 50 ug after 24 hrs by agar diffusion method; assay type: functional, organism-based; in short: as §1
[14] = test system: MDA-MB-231; assay: Antiproliferative activity against human MDA-MB-231 cells after 72 hrs by MTT assay; assay type: functional; settings: MDA-MB-231, 72 h; in short: as §2
[15] = test system: Bacillus cereus; assay: Antibacterial activity against Bacillus cereus after 24 hrs by broth macrodilution method; assay type: functional
In short: (§4)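 Bacteria pre-grown 24 h on nutritive agar (tryptone soy agar for E. faecalis, L. inocua) at 37 °C (30 °C for E. faecalis, L. inocua, B. cereus). MIC and MBC determined by macro-dilution broth method; MBC = lowest concentration killing 99.99% of inoculum. Compounds in DMSO, max 2.13% solvent in cultures. Triplicate.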

[16] = test system: Staphylococcus aureus; assay: Antibacterial activity against Staphylococcus aureus ATCC 25923 after 24 hrs by broth macrodilution method; assay type: functional; settings: ATCC 25923, 24 h; in short: as §4
[17] = test system: Candida tropicalis; assay: Antifungal activity against Candida tropicalis DSM 1346 after 24 hrs by broth macrodilution method; assay type: functional; settings: DSM 1346, 24 h
In short: (§5)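 Yeasts pre-grown on yeast extract peptone dextrose medium, 30 °C, 24 h. MIC and MFC by macro-dilution broth method; compounds in DMSO, max 2.13% solvent in cultures. Amphotericin B and fluconazole as references. MFC/MIC ratio computed; ≥4 taken as fungistatic. Triplicate.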

[18] = test system: Nakaseomyces glabratus; assay: Antifungal activity against Candida glabrata DSM6425 after 24 hrs by broth macrodilution method; assay type: functional; settings: DSM6425, 24 h; in short: as §5
[19] = test system: Candida albicans; assay: Antifungal activity against Candida albicans ATCC 10231 after 24 hrs by broth macrodilution method; assay type: functional; settings: ATCC 10231, 24 h; in short: as §5
[20] = test system: Nakaseomyces glabratus; assay: Ratio of MFC to MIC against Candida glabrata DSM6425; assay type: functional; in short: as §5
[21] = test system: Escherichia coli; assay: Antibacterial activity against Escherichia coli ATCC 25922 after 24 hrs by broth macrodilution method; assay type: functional; settings: ATCC 25922, 24 h; in short: as §4

SMILES	Activity [1]	Activity [2]	GI50 [3] [µM]	Activity [4]	Activity [5]	Activity [6]	Activity [7]	inhibition at 10 µM [8] [%]	Activity [9]	Activity [10]	Activity [11]	Activity [12]	Activity [13]	GI50 [14] [µM]	zone of inhibition at 50 µg/disc [2] [mm]	also measured
O=[N+]([O-])c1ccc(-c2nss/c2=N\c2ccccc2)cc1	inactive	inactive	10	inactive	inactive	inactive	inactive	0	inactive	inactive	inactive	inactive	inactive	> 10	–	–
S=c1ssnc1-c1ccccc1	inactive	–	> 10	inactive	inactive	inactive	inactive	0	–	inactive	inactive	inactive	inactive	> 10	12	MBC [15]: > 48 µg/mL; MIC [15]: > 48 µg/mL; zone of inhibition at 50 µg/disc [9]: 9 mm; MBC [16]: > 48 µg/mL; MIC [16]: 32 µg/mL (≈ 151 µM)
S=c1ssnc1-c1cc2ccccc2o1	inactive	inactive	> 10	inactive	inactive	inactive	inactive	0	inactive	inactive	inactive	inactive	inactive	> 10	–	–
c1ccc(/N=c2\ssnc2-c2ccccc2)cc1	inactive	–	10	inactive	inactive	inactive	inactive	0	inactive	inactive	inactive	inactive	inactive	> 10	6	–
O=[N+]([O-])c1ccc(-c2nssc2=S)cc1	inactive	–	> 10	inactive	inactive	inactive	inactive	0	inactive	inactive	inactive	inactive	inactive	> 10	6	–
Cc1nssc1=S	inactive	–	> 10	inactive	inactive	inactive	inactive	0	inactive	inactive	inactive	inactive	inactive	> 10	6	MBC [16]: > 48 µg/mL; MIC [16]: 48 µg/mL (≈ 322 µM)
c1ccc(/N=c2\ssnc2-c2cccs2)cc1	inactive	inactive	> 10	inactive	inactive	inactive	inactive	0	inactive	inactive	inactive	inactive	inactive	> 10	–	–
c1ccc(/N=c2\ssnc2-c2cc3ccccc3o2)cc1	inactive	inactive	10	inactive	inactive	inactive	inactive	0	inactive	inactive	inactive	inactive	inactive	> 10	–	–
Cc1nss/c1=N\c1ccccc1	inactive	inactive	> 10	inactive	inactive	inactive	inactive	0	inactive	inactive	inactive	inactive	inactive	> 10	–	–
CCOC(=O)c1nss/c1=N\c1ccccc1	inactive	–	> 10	inactive	–	inactive	–	0	–	inactive	inactive	–	inactive	> 10	6	MFC [17]: > 48 µg/mL; MIC [17]: 32 µg/mL (≈ 120 µM); MFC [18]: 48 µg/mL (≈ 180 µM); MIC [18]: 32 µg/mL (≈ 120 µM); zone of inhibition at 50 µg/disc ([5]; ATCC 10231, 24 h, read-out: IZ): > 12 mm; zone of inhibition at 50 µg/disc ([7]; DSM 1346, 24 h, read-out: IZ): 9 mm; MFC [19]: > 48 µg/mL; MIC [19]: 48 µg/mL (≈ 180 µM); MBC [15]: > 48 µg/mL; MIC [15]: 48 µg/mL (≈ 180 µM); zone of inhibition at 50 µg/disc [9]: 6 mm; Ratio [20]: 1.5; zone of inhibition at 50 µg/disc ([12]; DSM6425, 24 h, read-out: IZ): 9 mm; MBC [16]: > 48 µg/mL; MIC [16]: 48 µg/mL (≈ 180 µM)
O=c1ssnc1-c1ccccc1	–	inactive	> 10	inactive	inactive	inactive	inactive	0	inactive	inactive	inactive	inactive	inactive	> 10	–	zone of inhibition at 50 µg/disc ([1]; ATCC 25922, 24 h, read-out: IZ): 6 mm; MBC [21]: > 48 µg/mL; MIC [21]: > 48 µg/mL
Fc1ccc(-c2nss/c2=N\c2ccccc2)cc1	inactive	inactive	10	inactive	inactive	inactive	inactive	0	inactive	inactive	inactive	inactive	inactive	> 10	–	–
Fc1ccc(-c2nssc2=S)cc1	inactive	inactive	> 10	inactive	inactive	inactive	inactive	0	inactive	inactive	inactive	inactive	inactive	> 10	–	–
S=c1ssnc1-c1cccs1	inactive	inactive	> 10	inactive	inactive	inactive	inactive	0	inactive	inactive	inactive	inactive	inactive	> 10	–	–

Source: ChEMBL document CHEMBL1139303, “One-pot synthesis of 5-phenylimino, 5-thieno or 5-oxo-1,2,3-dithiazoles and evaluation of their antimicrobial and antitumor activity” (2009)
